Assay [1] can be described thus: HUVEC growth inhibition – cell-based, human, primary screen (AID 575;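 active = viability at or below 30% in both replicate assays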;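 also: 100% = median of untreated cell wells with 0.1% DMSO on each plate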). The settings on record: HUVEC proliferation, CellTiter-Glo luminescence, 72 h; at 10 µM; stronger effect = lower value. In outline: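 Assay system: Primary human umbilical vein endothelial cells | Quantity: 1250 cells per well | Medium: Supplemented EBM, 2% fetal bovine serum | Detection: CellTiter-Glo luminescence measuring cellular ATP | Read-out: % viability vs DMSO wells | Plate: Collagen-coated 384-well format | Times: 72 h exposure, 37 °C, 5% CO2, 30 min RT equilibration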

Assay [2] in a line: H69AR cell proliferation blockers – human, duplicate replicates, primary screen (AID 580;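 active = viability at or under a set limit in both replicates, limit being median viability minus 3 SD, cut at about 48% in these data, passing the limit was not always enough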;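 also: 100% = mean luminescence of untreated wells and 0% = no signal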). The settings on record: H69AR lung tumor cells viability, ATP luminescence, 72 h; at 10 µM; stronger effect = lower value.
Assay [3] can be described thus: MRP1 drug-resistance reversers in H69AR cells – cell-based, doxorubicin co-treatment, pilot screen (AID 601;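 active = viability loss from added drug above about 55%, and viability with drug at most 40%, in both replicates, limit read from the data, passing the limit was not always enough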). The settings on record: CellTiter-Glo, 72 h, at 10 µM; for differential viability (reversal): stronger effect = higher value.
The nature of assay [4]: yeast transport mutant growth inhibition pilot in 384-well plates, post-Golgi transport modulator project (AID 636; in the data active = inhibition above about 31%). Particulars: absorbance 615 nm, about 18 h, stronger effect = higher value.
Assay [5] can be described thus: growth suppression of yeast trafficking mutant, preliminary HTS, modulators of trafficking downstream of Golgi apparatus project, 1536-format plate, OD 615 nm (AID 637). The settings on record: yeast transport mutant growth, absorbance 615 nm, 18 h; stronger effect = higher value.
The mark [6] stands for this setting: H69AR cells + 2 uM doxorubicin, measured here: viability with 2 uM doxorubicin, stronger effect = lower value.
Setting [7] is: H69AR cells, compound alone cytotoxicity.

viability, differential viability (reversal) and inhibition data for 18 compounds are collected here from PubChem BioAssay.

The structures appear in SMILES notation. The source made the active and inactive calls. Rule as the data show it, unless noted: active = inhibition above about 30%; inactive = the rest.

As to `Cc1cc(C(=O)Nc2cccc(O)c2)c(C)o1`, the viability in assay [1] was 87.1% (inactive); in assay [2], 90% (inactive); in assay [3] (setting [6]) it was 86.4%; in assay [3] (setting [7]) it was 90%. The differential viability (reversal) in assay [3] (H69AR cells + 2 uM doxorubicin) was 3.61% (inactive). Also, the results for the inhibition in assay [4] and in assay [5] were -4.55% (inactive) and 3.17% (inactive), respectively.
For the compound `CC(C)[C@H](NC(=O)OC(C)(C)C)c1nnc(S(=O)(=O)Cc2c(F)cccc2Cl)o1`, the viability is 69.5% (inactive) in assay [1], 1.65% (active) in assay [2], 1.58% in assay [3] (setting [6]) and 1.65% in assay [3] (setting [7]). The differential viability (reversal) in assay [3] (H69AR cells + 2 uM doxorubicin) is 0.065% (inactive). Also, the inhibition in assay [4] was -2.76% (inactive); in assay [5] it was 9.02% (inactive).
With `COc1ccc(/C(O)=C2/C(=O)C(=O)N(Cc3cccnc3)C2c2ccncc2)cc1F` (stereo unspecified), the viability in assay [1] is 111% (inactive); in assay [2] it was 97.4% (inactive); in assay [3] (setting [6]) it was 94.3%; in assay [3] (setting [7]), 97.4%. Moreover, the differential viability (reversal) in assay [3] (H69AR cells + 2 uM doxorubicin) is 3.08% (inactive). The inhibition in assay [4] was -6.62% (inactive); in assay [5], 0.16% (inactive).
Turning to `c1ccc(-c2noc(-c3cccnc3)n2)nc1`, the viability in assay [1] is 84.8% (inactive); in assay [2] it was 72.1% (inactive); in assay [3] (setting [6]), 67.5%; in assay [3] (setting [7]), 72.1%. For the same compound, the differential viability (reversal) in assay [3] (H69AR cells + 2 uM doxorubicin) was 4.56% (inactive). The inhibition is -3.77% (inactive) in assay [4] and 6.67% (inactive) in assay [5].
Regarding `C1=CC2CC1CC2CN1CCN(c2ccccc2)CC1` (stereo unspecified), the viability in assay [1] is 97.7% (inactive); in assay [2], 91.8% (inactive); in assay [3] (setting [6]) it was 94.8%; in assay [3] (setting [7]), 91.8%. Further, the differential viability (reversal) in assay [3] (H69AR cells + 2 uM doxorubicin) was -2.94% (inactive). Also, the results for the inhibition in assay [4] and in assay [5] were 1.45% (inactive) and -1.27% (inactive), respectively.
For `CC(C)C(c1nnnn1C1CCCC1)N1CCCc2ccccc21` (stereo unspecified), the viability in assay [1] is 80.3% (inactive); in assay [2], 84.5% (inactive); in assay [3] (setting [6]), 91.2%; in assay [3] (setting [7]), 84.5%. In assay [3] (H69AR cells + 2 uM doxorubicin), the differential viability (reversal) is -6.77% (inactive). Moreover, the inhibition in assay [4] is 1.33% (inactive); in assay [5], -3.65% (inactive).
With `CCN1CCN(Cc2ccccc2NC(=O)Nc2ccc(C)cc2)CC1`, the viability in assay [1] is 89.7% (inactive); in assay [2] it was 98% (inactive); in assay [3] (setting [6]) it was 86.8%; in assay [3] (setting [7]), 98%. For the same compound, the differential viability (reversal) in assay [3] (H69AR cells + 2 uM doxorubicin) was 11.2% (inactive). Further, the values for the inhibition in assay [4] and in assay [5] were -5.92% (inactive) and -0.16% (inactive), respectively.
Consider `CCCN(CCC)c1nc2ccccc2n2c(C)nnc12`, for which the viability in assay [1] was 85.3% (inactive); in assay [2] it was 81.1% (inactive); in assay [3] (setting [6]), 85.8%; in assay [3] (setting [7]), 81.1%. Besides, the differential viability (reversal) in assay [3] (H69AR cells + 2 uM doxorubicin) is -4.65% (inactive). In addition, the inhibition in assay [4] was -1.45% (inactive); in assay [5], 8.1% (inactive).
As to `Cc1ccc(C2C(C#N)=C(N)Oc3cc4c(cc32)OCO4)cc1` (stereo unspecified), the viability in assay [1] was 48.4% (inactive); in assay [2] it was 10.2% (active); in assay [3] (setting [6]), 54.4%; in assay [3] (setting [7]), 10.2%. The differential viability (reversal) in assay [3] (H69AR cells + 2 uM doxorubicin) is -44.2% (inactive). Moreover, the results for the inhibition in assay [4] and in assay [5] were -4.42% (inactive) and 1.27% (inactive), respectively.
As to `COc1ccc(N(CC(=O)Nc2ccccc2SC)S(C)(=O)=O)cc1OC`, the viability was 113% (inactive) in assay [1], 98.2% (inactive) in assay [2], 90.7% in assay [3] (setting [6]) and 98.2% in assay [3] (setting [7]). In assay [3] (H69AR cells + 2 uM doxorubicin), the differential viability (reversal) is 7.5% (inactive). Moreover, the results for the inhibition in assay [4] and in assay [5] were -2.63% (inactive) and 1.75% (inactive), respectively.
In the case of `COC(=O)c1c(C(=O)OC)n(CCCN)c2ccc(C)cc12`, the viability is 89.1% (inactive) in assay [1], 89.7% (inactive) in assay [2], 85.3% in assay [3] (setting [6]) and 89.7% in assay [3] (setting [7]). For the same compound, the differential viability (reversal) in assay [3] (H69AR cells + 2 uM doxorubicin) was 4.39% (inactive). In addition, the inhibition in assay [4] was -0.52% (inactive); in assay [5], -1.11% (inactive).
In the case of `Cc1ccnc(NS(=O)(=O)c2ccc(N=CC3=C(O)CC(C)(C)CC3=O)cc2)n1`, the viability in assay [1] is 102% (inactive); in assay [2], 97.1% (inactive); in assay [3] (setting [6]), 97.5%; in assay [3] (setting [7]), 97.1%. Further, the differential viability (reversal) in assay [3] (H69AR cells + 2 uM doxorubicin) is -0.37% (inactive). Further, the inhibition is 0.92% (inactive) in assay [4] and -5.4% (inactive) in assay [5].
With `CN(C)c1nc(N)nc(CSc2nnnn2-c2cccc3ccccc23)n1`, the viability in assay [1] was 99.9% (inactive); in assay [2], 70.1% (inactive); in assay [3] (setting [6]) it was 73.4%; in assay [3] (setting [7]) it was 70.1%. In addition, in assay [3] (H69AR cells + 2 uM doxorubicin), the differential viability (reversal) was -3.27% (inactive). In addition, the figures for the inhibition in assay [4] and in assay [5] were -6.58% (inactive) and 4.13% (inactive), respectively.
Regarding `S=c1[nH]nc(COc2ccccc2)n1C1CCCCC1`, the viability was 89.5% (inactive) in assay [1], 81.6% (inactive) in assay [2], 59.2% in assay [3] (setting [6]) and 81.6% in assay [3] (setting [7]). Also, the differential viability (reversal) in assay [3] (H69AR cells + 2 uM doxorubicin) was 22.4% (inactive). In addition, the inhibition was -0.39% (inactive) in assay [4] and 6.35% (inactive) in assay [5].
For the compound `CCS(=O)(=O)N1CCC(C(=O)NCc2cccs2)CC1`, the viability in assay [1] was 87.2% (inactive); in assay [2], 99.3% (inactive); in assay [3] (setting [6]), 89.6%; in assay [3] (setting [7]), 99.3%. The differential viability (reversal) in assay [3] (H69AR cells + 2 uM doxorubicin) is 9.73% (inactive). Moreover, the results for the inhibition in assay [4] and in assay [5] were -1.04% (inactive) and -3.02% (inactive), respectively.
On to `COc1ccc(C(=O)N2CCN(C(=O)c3ccco3)CC2)cc1OC`, for which the viability in assay [1] is 87.2% (inactive); in assay [2] it was 95.9% (inactive); in assay [3] (setting [6]) it was 91.1%; in assay [3] (setting [7]), 95.9%. Also, the differential viability (reversal) in assay [3] (H69AR cells + 2 uM doxorubicin) was 4.87% (inactive). Besides, the inhibition was -5.73% (inactive) in assay [4] and 0.32% (inactive) in assay [5].
With `Cc1cc(C(=O)Nc2cc(C)n(Cc3ccc(Cl)cc3)n2)no1`, the viability was 102% (inactive) in assay [1], 94.5% (inactive) in assay [2], 92.1% in assay [3] (setting [6]) and 94.5% in assay [3] (setting [7]). In assay [3] (H69AR cells + 2 uM doxorubicin), the differential viability (reversal) is 2.41% (inactive). Also, the values for the inhibition in assay [4] and in assay [5] were 1.97% (inactive) and -6.51% (inactive), respectively.
Turning to `COc1cccc(CC(NC(C)=O)C(=O)NC2CCN(c3c4c(nc5ncnn35)CCC4)CC2)c1` (stereo unspecified), the viability in assay [1] is 90.4% (inactive); in assay [2], 96.1% (inactive); in assay [3] (setting [6]), 87.9%; in assay [3] (setting [7]), 96.1%. Also, the differential viability (reversal) in assay [3] (H69AR cells + 2 uM doxorubicin) was 8.17% (inactive). Also, the results for the inhibition in assay [4] and in assay [5] were -6.18% (inactive) and 3.17% (inactive), respectively.
